Assay results published in ChEMBL document CHEMBL2062360, “Distinct biological effects of golgicide a derivatives on larval and adult mosquitoes” (2012).

What was measured:
Format in all cases: functional
[1] = tested on: Anopheles stephensi; test: Insecticidal activity against Anopheles stephensi second instar larvae assessed as mortality at 0.2 mM after 24 hrs by microscopic analysis relative to control
Outline: (§1)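 Second instar larvae of Ae. aegypti and An. stephensi were exposed to compounds added directly to the culture media, with DMSO as the vehicle control. Larval mortality was scored 24 h later and reported as mean with SEM, with statistical testing against control.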

[2] = tested on: Aedes aegypti; test: Insecticidal activity against Aedes aegypti second instar larvae assessed as mortality at 0.2 mM after 24 hrs by microscopic analysis relative to control; outline: as §1
[3] = tested on: Aedes aegypti; test: Insecticidal activity against Aedes aegypti assessed as ovarian follicle size at 0.7 mM administered 1 hr post human blood-meal measured after 47 hrs (reference value: 482.6+/-4.8 um)
[4] = Selectivity ratio of mortality against Anopheles stephensi second instar larvae to mortality against Aedes aegypti second instar larvae
[5] = tested on: Aedes aegypti; test: Insecticidal activity against Aedes aegypti second instar larvae assessed as mortality after 24 hrs by microscopic analysis relative to control; outline: as §1
[6] = tested on: Anopheles stephensi; test: Insecticidal activity against Anopheles stephensi second instar larvae assessed as mortality after 24 hrs by microscopic analysis relative to control; outline: as §1

Compound | Activity [1] | Activity [2] | Activity [3] | Ratio [4] | LC50 [5] | LC50 [6]
Fc1cc(F)c2c(c1)[C@H]1C=CC[C@H]1[C@@H](c1cccnc1)N2 | 0% | 4.7% | 408.2 um | – | – | –
Fc1cc(F)c2c(c1)[C@@H]1C=CC[C@@H]1[C@H](c1cccnc1)N2 | 83.4% | 18.1% | 270 um | 5 | – | –
Fc1cc(F)c2c(c1)[C@H]1C=CC[C@H]1[C@H](c1cccnc1)N2 | 0% | 1.5% | 433.6 um | – | – | –
Fc1cc(F)c2c(c1)[C@@H]1C=CC[C@@H]1[C@@H](c1cccnc1)N2 | 57.5% | 12.3% | 407.7 um | 5 | – | –
Fc1cc(F)c2c(c1)[C@@H]1C=CC[C@@H]1[C@H](c1ccccc1)N2 | 0% | 0% | 235.1 um | – | – | –
Fc1cc(F)c2c(c1)[C@@H]1C=CC[C@@H]1C(c1cccnc1)N2 (mixture of isomers) | – | – | 291.8 um | – | – | –
Fc1cc(C(F)(F)F)cc2c1NC(c1cccnc1)[C@H]1CC=C[C@@H]21 (mixture of isomers) | 0% | 5.3% | 315 um | – | – | –
CN1c2c(F)cc(F)cc2[C@@H]2C=CC[C@@H]2[C@@H]1c1cccnc1 (racemic) | 100% | 96.2% | 416.3 um | – | 100 µM | 100 µM
Fc1ccc2c(c1)[C@@H]1C=CC[C@@H]1[C@H](c1cccnc1)N2 (racemic) | 0% | 0% | 343.8 um | – | – | –
CC(=O)N1c2c(F)cc(F)cc2[C@@H]2C=CC[C@@H]2[C@@H]1c1cccnc1 (racemic) | 0% | 1.7% | 442.7 um | – | – | –
Fc1cccc2c1N[C@@H](c1cccnc1)[C@H]1CC=C[C@@H]21 (racemic) | 100% | 91.4% | 312.1 um | – | 200 µM | 200 µM
Fc1cc(F)c2c(c1)[C@@H]1C=CC[C@@H]1[C@H](c1cncs1)N2 (racemic) | 37.6% | 0% | 330.8 um | 5 | – | –
CC(C)(C)[C@@H]1Nc2c(F)cc(F)cc2[C@@H]2C=CC[C@H]12 (racemic) | 86.4% | 15.4% | 326.2 um | 5 | – | –
Fc1cc(F)c2c(c1)[C@@H]1C=CC[C@@H]1[C@H](c1ccccn1)N2 (racemic) | 100% | 100% | 287.5 um | – | 100 µM | 100 µM
N#Cc1ccc([C@@H]2Nc3c(F)cc(F)cc3[C@@H]3C=CC[C@@H]32)cc1 (racemic) | 0% | 0% | 309.5 um | – | – | –
CC(=O)NCc1ccc([C@@H]2Nc3c(F)cc(F)cc3[C@@H]3C=CC[C@@H]32)cc1 (racemic) | 0% | 0% | 375.4 um | – | – | –
NCc1ccc([C@@H]2Nc3c(F)cc(F)cc3[C@@H]3C=CC[C@@H]32)cc1 (racemic) | 81.7% | 91.7% | 301.5 um | – | 200 µM | 100 µM
Fc1cc(F)c2c(c1)[C@@H]1C=CC[C@@H]1[C@H](c1ccc(C(F)(F)F)cc1)N2 (racemic) | 0% | 5.9% | 230.4 um | – | – | –
CN1CCC(NCc2ccc([C@@H]3Nc4c(F)cc(F)cc4[C@@H]4C=CC[C@@H]43)cc2)CC1 (racemic) | 100% | 100% | 275.3 um | – | 50 µM | 50 µM
CCCCCCCNCc1ccc([C@@H]2Nc3c(F)cc(F)cc3[C@@H]3C=CC[C@@H]32)cc1 (racemic) | 0% | 0% | 243.4 um | – | – | –
Fc1cc(F)c2c(c1)[C@@H]1C=CC[C@@H]1[C@H](c1ccc(CNCc3ccc4ccccc4c3)cc1)N2 (racemic) | 0% | 0% | 255.9 um | – | – | –
Fc1cc(F)c2c(c1)[C@@H]1C=CC[C@@H]1[C@H](c1ccc(CNCc3ccc(C(F)(F)F)cc3)cc1)N2 (racemic) | 0% | 0% | 297.5 um | – | – | –
